Laboratory results: ChEMBL document CHEMBL1126589, “Substituted 3-(phenylmethyl)-1H-indole-5-carboxamides and 1-(phenylmethyl)indole-6-carboxamides as potent, selective, orally active antagonists of the peptidoleukotrienes” (J Med Chem, 1993)

Columns and labels:
[1] = target: T1, Cysteinyl leukotriene receptor 1 (Cavia porcellus, UniProt Q2NNR5); assay: Binding affinity to the leukotriene receptor (LTD4) from guinea pig lung parenchymal membranes assayed using [3H]LTD4 as radioligand; assay type: tissue-based, Lung parenchyma
T1 sequence (Q2NNR5 whole entry): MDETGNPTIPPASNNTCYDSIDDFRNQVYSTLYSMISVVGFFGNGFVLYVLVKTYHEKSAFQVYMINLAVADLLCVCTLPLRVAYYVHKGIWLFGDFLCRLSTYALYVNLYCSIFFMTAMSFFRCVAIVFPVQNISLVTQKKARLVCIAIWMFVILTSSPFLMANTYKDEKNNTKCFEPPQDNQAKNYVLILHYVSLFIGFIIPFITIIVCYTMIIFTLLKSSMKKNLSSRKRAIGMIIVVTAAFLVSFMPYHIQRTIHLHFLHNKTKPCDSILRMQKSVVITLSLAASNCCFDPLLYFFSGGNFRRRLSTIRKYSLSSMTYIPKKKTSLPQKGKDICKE
How it was run: (§1)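 Displacement of [3H]LTD4 from guinea pig lung parenchymal membranes; Ki is the mean of two experiments run in duplicate with separate batches, reported as pKi (-log Ki).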

[2] = target: T2, Cysteinyl leukotriene receptor 1 (Cavia porcellus) (UniProt Q2NNR5); assay: Binding affinity against leukotriene receptor (LTE4) from guinea pig tracheal spirals; assay type: tissue-based
T2 sequence (whole entry): T1 sequence (Q2NNR5 whole entry)
How it was run: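 Functional antagonism in isolated guinea pig tracheal spirals contracted with LTE4 as agonist; KB derived from concentration-response curves, n = number of curves.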

Cavia porcellus [3] = assay: Effective dose against LTD4-induced bronchoconstriction in guinea pig after peroral administration; assay type: functional; conditions: po
How it was run: (§2)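 Conscious guinea pigs challenged with LTD4 ("dyspnea" model) after oral or intravenous dosing; percent protection from LTD4-induced dyspnea plotted against dose to derive ED50; po/iv ratio taken from the oral and intravenous ED50 values.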

Cavia porcellus [4] = assay: Effective dose against LTD4-induced bronchoconstriction in guinea pig after intravenous administration; assay type: functional; how it was run: as §2
Rattus norvegicus [5] = assay: Integrated area under the blood concentration vs time curve for the period 0-24 hr postdose of 1 mg/kg (normalized to a 1 mg/kg dose) in rat; assay type: ADME, organism-based; set-up: dose 1 mg/kg, time < 24 hr; conditions: in vivo
How it was run: (§3)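 Sprague-Dawley rats, fasted overnight, cannulated in carotid artery and/or jugular vein at least 20 h before dosing. Oral doses 1 or 2.5 mg/kg, iv 2.5 mg/kg via jugular cannula, in polyethylene glycol/phosphate buffered saline. Unchanged compound in whole blood measured by HPLC over 0–24 h; AUC by trapezoidal rule; values also normalized to 1.0 mg/kg.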

Rattus norvegicus [6] = assay: Maximum concentration in whole blood recorded in the period 0-24 hr postdose of 1 mg/kg in rat (normalized to a 1 mg/kg dose); assay type: ADME, organism-based; set-up: dose 1 mg/kg; conditions: in vivo; how it was run: as §3
[7] = ED50 ratio of LTD4 peroral administration / LTD4 intravenous administration; assay type: functional; how it was run: as §2
[8] = target: T1, Cysteinyl leukotriene receptor 1; assay: Binding affinity against leukotriene receptor (LTD4) from guinea pig lung parenchymal membranes using [3H]LTD4 as radio ligand; assay type: tissue-based, Lung parenchyma; how it was run: as §1
[9] = Maximum concentration in whole blood recorded in the period 0-24 hr postdose of 1 mg/kg in rat; assay type: ADME, organism-based; set-up: dose 1 mg/kg
Rattus norvegicus [10] = assay: Integrated area under the blood concentration vs time curve for the period 0-24 hr postdose of 1 mg/kg in rat; assay type: ADME, organism-based; set-up: time < 24 hr, dose 1 mg/kg; conditions: in vivo

SMILES	Ki [1]	pKB [2]	ED50 (Cavia porcellus [3])	ED50 (Cavia porcellus [4])	Ki [8]	also measured
CCCCCC(C)CNC(=O)c1ccc2c(c1)c(Cc1ccc(C(=O)NS(=O)(=O)c3ccccc3C)cc1OC)cn2C (configuration not stated)	10 nM					
COc1cc(C(=O)NS(=O)(=O)c2ccccc2C)ccc1Cc1cn(C)c2ccc(C(=O)NCC(C)(C)C)cc12	15.8 nM	7.5				
CCCn1cc(Cc2ccc(C(=O)NS(=O)(=O)c3ccccc3C)cc2OC)c2cc(C(=O)NCC3CCCC3)ccc21	0.316 nM	8.7	4.8 µmol/kg	0.03 µmol/kg		AUC (Rattus norvegicus [5]): 1610 ng·h/mL; Cmax (Rattus norvegicus [6]): 106 ng/mL; Ratio [7]: 179
CCC(CC)CNC(=O)c1ccc2c(c1)c(Cc1ccc(C(=O)NS(=O)(=O)c3ccccc3C)cc1OC)cn2C(C)C	0.501 nM	8.8	4.7 µmol/kg	0.02 µmol/kg		Ratio [7]: 300
CCC(CC)CNC(=O)c1ccc2c(C)cn(Cc3ccc(C(=O)NS(=O)(=O)c4ccccc4C)cc3OC)c2c1	2.51 nM	8.4				
C=CCn1cc(Cc2ccc(C(=O)NS(=O)(=O)c3ccccc3C)cc2OC)c2cc(C(=O)NCC3CCCC3)ccc21	0.398 nM	8.3	9.9 µmol/kg	0.03 µmol/kg		
CCC(CC)CNC(=O)c1ccc2c(c1)c(Cc1ccc(C(=O)NS(=O)(=O)c3ccccc3Br)cc1OC)cn2C		9.1	21.4 µmol/kg	0.84 µmol/kg	3.98 nM	Ratio [7]: 25
CCCCN(CCCC)C(=O)c1ccc2c(c1)c(Cc1ccc(C(=O)NS(=O)(=O)c3ccccc3C)cc1OC)cn2C	79.4 nM					
CCC(CC)CNC(=O)c1ccc2c(c1)c(Cc1ccc(C(=O)NS(=O)(=O)c3ccccc3C)cc1OC)cn2Cc1ccccc1	1.26 nM	8.3				
COc1cc(C(=O)NS(=O)(=O)c2ccccc2C)ccc1Cn1cc(C)c2ccc(C(=O)NCC3CCCC3)cc21	10 nM	8.9	~30 µmol/kg	1.62 µmol/kg		Ratio [7]: ~20
C/C=C\c1cn(Cc2ccc(C(=O)NS(=O)(=O)c3ccccc3C)cc2OC)c2cc(C(=O)NCC(CC)CC)ccc12					50.1 nM	
CCCC1CCN(C(=O)c2ccc3c(c2)c(Cc2ccc(C(=O)NS(=O)(=O)c4ccccc4C)cc2OC)cn3C)CC1	100 nM					
CCCn1cc(Cc2ccc(C(=O)NS(=O)(=O)c3ccccc3C)cc2OC)c2cc(C(=O)NCC(C)C)ccc21	2 nM	9.1	31 µmol/kg	0.07 µmol/kg		Ratio [7]: 456
CCCCC(CC)NC(=O)c1ccc2c(c1)c(Cc1ccc(C(=O)NS(=O)(=O)c3ccccc3C)cc1OC)cn2C (configuration not stated)	126 nM					
CCC(CC)CNC(=O)c1ccc2c(CC3CCCC3)cn(Cc3ccc(C(=O)NS(=O)(=O)c4ccccc4C)cc3OC)c2c1					1 nM	
COc1cc(C(=O)NS(=O)(=O)c2ccccc2C)ccc1Cc1cn(C)c2ccc(C(=O)NCC(C)C)cc12		8.6	> 30 µmol/kg		6.31 nM	
CCCCC(CC)CNC(=O)c1ccc2c(c1)c(Cc1ccc(C(=O)NS(=O)(=O)c3ccccc3C)cc1OC)cn2C (configuration not stated)	6.31 nM	8.1	8.06 µmol/kg	0.28 µmol/kg		Ratio [7]: 29
CCC(CC)CNC(=O)c1ccc2c(CC3CCCCC3)cn(Cc3ccc(C(=O)NS(=O)(=O)c4ccccc4C)cc3OC)c2c1					2.51 nM	
COc1cc(C(=O)NS(=O)(=O)c2ccccc2C)ccc1Cc1cn(C)c2ccc(C(=O)N(C)CC(C)C)cc12	63.1 nM					
CCC(CC)CNC(=O)c1ccc2c(c1)c(Cc1ccc(C(=O)NS(=O)(=O)c3ccccc3C)cc1OC)cn2C1CCCC1	2.51 nM					

SMILES	Ki [1]	pKB [2]	ED50 (Cavia porcellus [3])	ED50 (Cavia porcellus [4])	Ki [8]	also measured
CCC(CC)CNC(=O)c1ccc2ccn(Cc3ccc(C(=O)NS(=O)(=O)c4ccccc4C)cc3OC)c2c1	12.6 nM					
CCC(CC)CNC(=O)c1ccc2c(CC(C)C)cn(Cc3ccc(C(=O)NS(=O)(=O)c4ccccc4C)cc3OC)c2c1		8.2			6.31 nM	
COc1cc(C(=O)NS(=O)(=O)c2ccccc2C)ccc1Cn1cc(C)c2ccc(NC(=O)CC3CCCC3)cc21		9.3	0.3 µmol/kg			
CCC(CC)CNC(=O)c1ccc2c(c1)c(Cc1ccc(C(=O)NS(=O)(=O)c3ccccc3Cl)cc1OC)cn2C					6.31 nM	
CCCn1cc(Cc2ccc(C(=O)NS(=O)(=O)c3ccccc3)cc2OC)c2cc(C(=O)NCC(C)C)ccc21		7.6			7.94 nM	
COc1cc(C(=O)NS(=O)(=O)c2ccccc2C)ccc1Cc1cn(C)c2ccc(C(=O)NCCc3ccccc3)cc12	79.4 nM					
CCCCCCC(C)CNC(=O)c1ccc2c(c1)c(Cc1ccc(C(=O)NS(=O)(=O)c3ccccc3C)cc1OC)cn2C (configuration not stated)	7.94 nM	7.5				
CCCn1cc(Cc2ccc(C(=O)NS(=O)(=O)c3ccccc3)cc2OC)c2cc(C(=O)NCC(CC)CC)ccc21		7.7			3.98 nM	
CCC(C)CNC(=O)c1ccc2c(c1)c(Cc1ccc(C(=O)NS(=O)(=O)c3ccccc3C)cc1OC)cn2C (configuration not stated)	5.01 nM	8.7	20 µmol/kg	1.39 µmol/kg		Ratio [7]: 14
COc1cc(C(=O)NS(=O)(=O)c2ccccc2C)ccc1Cc1cn(C)c2ccc(C(=O)NCCC(C)C)cc12	15.8 nM					
COc1cc(C(=O)NS(=O)(=O)c2ccccc2C)ccc1Cc1cn(C)c2ccc(NC(=O)CC3CCCC3)cc12		9.7	0.41 µmol/kg	0.02 µmol/kg		Ratio [7]: 22
CCCc1cn(Cc2ccc(C(=O)NS(=O)(=O)c3ccccc3C)cc2OC)c2cc(C(=O)NCC(CC)CC)ccc12		8.8			1.26 nM	
CCC(CC)CNC(=O)c1ccc2c(c1)c(Cc1ccc(C(=O)NS(=O)(=O)c3ccccc3C)cc1OC)cn2C		8	14.7 µmol/kg	1.09 µmol/kg	2 nM	Cmax [9]: 410 ng/mL; AUC (Rattus norvegicus [10]): 5740 ng·h/mL; Ratio [7]: 14
COc1cc(C(=O)NS(=O)(=O)c2ccccc2C)ccc1Cc1cn(C)c2ccc(C(=O)NCC3CCCC3)cc12	3.16 nM	8.4		0.69 µmol/kg		Ratio [7]: 28
CCc1cn(Cc2ccc(C(=O)NS(=O)(=O)c3ccccc3C)cc2OC)c2cc(C(=O)NCC(CC)CC)ccc12	3.16 nM	8.2				
CCC(CC)CNC(=O)c1ccc2c(CCc3ccccc3)cn(Cc3ccc(C(=O)NS(=O)(=O)c4ccccc4C)cc3OC)c2c1					25.1 nM	
CCCC(C)CNC(=O)c1ccc2c(c1)c(Cc1ccc(C(=O)NS(=O)(=O)c3ccccc3C)cc1OC)cn2C (configuration not stated)	6.31 nM	8.5				
COc1cc(C(=O)NS(=O)(=O)c2ccccc2C)ccc1Cc1cn(C)c2ccc(C(=O)NC3CCCCC3)cc12	100 nM					
CCCn1cc(Cc2ccc(C(=O)O)cc2OC)c2cc(C(=O)NCC(C)C)ccc21					2510 nM	
CCCn1cc(Cc2ccc(C(=O)NS(=O)(=O)c3ccccc3C)cc2OC)c2cc(C(=O)NCC(CC)CC)ccc21	0.794 nM	8.9	5.6 µmol/kg	0.04 µmol/kg		Ratio [7]: 137
